Sampled rows, rich in hits. Any-hit rate of the full collection: about 1.8%.
M4 ag: human M4 muscarinic receptor agonists, primary screen, CHO-K1 cells, Fluo-8 calcium fluorescence. AID 624127, 2012. activation, % at 3 µM. CHO-K1 hM4/Gqi5; vehicle 0%, full acetylcholine response 100%. 0.14% of 360,000 active. Muscarinic acetylcholine receptor M4 (Homo sapiens), P08173;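 active = activation above the run mean over all test wells plus 3 SD, cut at about 32% in these data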;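 note: peak over basal fluorescence ratio per well then scaled between controls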
Target sequence (P08173 whole entry, looked up): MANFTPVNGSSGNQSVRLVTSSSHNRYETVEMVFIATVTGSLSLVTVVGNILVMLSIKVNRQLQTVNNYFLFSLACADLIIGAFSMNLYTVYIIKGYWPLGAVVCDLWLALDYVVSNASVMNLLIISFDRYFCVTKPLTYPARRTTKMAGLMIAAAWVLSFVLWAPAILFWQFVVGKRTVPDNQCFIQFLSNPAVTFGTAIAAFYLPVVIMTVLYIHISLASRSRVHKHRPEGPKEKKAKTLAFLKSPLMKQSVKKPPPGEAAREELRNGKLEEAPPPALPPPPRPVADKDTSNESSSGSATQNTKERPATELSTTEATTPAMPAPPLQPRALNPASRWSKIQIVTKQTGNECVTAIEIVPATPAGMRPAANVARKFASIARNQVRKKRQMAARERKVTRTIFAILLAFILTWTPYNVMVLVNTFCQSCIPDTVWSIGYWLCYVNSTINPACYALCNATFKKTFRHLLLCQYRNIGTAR
M4 antag: human M4 muscarinic receptor antagonists, primary screen, CHO cells, Fluo-8 calcium fluorescence. Muscarinic acetylcholine receptor M4 (Homo sapiens), P08173. CHO-hM4 cells, ACh EC80. inhibition, % at 3 µM. 0.73% of 360,000 active;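 active = inhibition above its plate's cutoff, the mean inhibition of sample wells plus 3 SD, cut at about 27% in these data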
M4 PAM: human M4 muscarinic receptor positive allosteric modulators, primary screen, CHO-K1 cells, Fluo-8 calcium fluorescence; Muscarinic acetylcholine receptor M4 (Homo sapiens), P08173; CHO-K1 hM4/Gqi5, ACh EC20; 0% = ACh EC20, 100% = maximal ACh; activation, % at 3 µM; 0.4% of 360,000 active; AID 624126, 2012;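 active = activation above its plate's cutoff, the mean activation of sample wells plus 3 SD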
M5 PAM: human M5 muscarinic receptor positive allosteric modulators, primary screen, CHO-K1 cells, Fluo-8 calcium fluorescence; Muscarinic acetylcholine receptor M5 (Homo sapiens), P08912; CHO-K1 hM5, ACh EC20 PAM; 0% = ACh EC20, 100% = ACh EC100; activation, % at 3 µM; 0.3% of 360,000 active;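 active = activation above the run cutoff, the mean activation of all test compounds plus 3 SD, cut at about 18% in these data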
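System: CHO-K1 cell line with stable human muscarinic M5 receptor expression | Also added: EC20 acetylcholine as agonist stimulus | Compound: One concentration, 3 µM final (nominal) | Timing: Fluo-8 loading 80 min at 37 °C plus 30 min room temperature | Measured by: Fluo-8 calcium dye fluorescence, kinetic read | Read-out basis: % activation, ACh-normalized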
CHRM5 antagonist: human M5 muscarinic receptor antagonists, primary screen, CHO cells, Fluo-8 calcium fluorescence | Muscarinic acetylcholine receptor M5 (Homo sapiens), P08912 | CHO-hM5 cells, ACh EC80 | inhibition, % at 3 µM | 0.59% of 360,000 active;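 active = inhibition above a per-plate cutoff, the mean of that plate's test compounds plus 3 SD, cut at about 27% in these data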
CHRM5 agonist: human M5 muscarinic receptor agonists, primary screen, CHO-K1 cells, Fluo-8 calcium fluorescence; Muscarinic acetylcholine receptor M5 (Homo sapiens), P08912; AID 624037, 2012; 0.19% of 360,000 active; CHO-K1 hM5 cells; 0% DMSO wells, 100% maximal acetylcholine response; activation, % at 3 µM;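 active = activation above the run's mean over test compounds plus 3 SD, cut at about 23% in these data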;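 note: signal is peak over basal fluorescence ratio across the kinetic read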
Large screens that a line does not name were inactive; ! = repeats disagree.

O=C(CC(=O)c1cc(Cl)ccc1O)c1ccccc1	none
O=C(Nc1ccc(NC(=O)c2ccco2)nc1)c1cccnc1	M4 PAM 21
CC(C)c1cn(CC[C@@H]2CC[C@@H](NC(=O)C3CCCCC3)[C@@H](CO)O2)nn1	none
Cc1ccc(NC(=S)NC2CCSc3ccccc32)cc1C (configuration not stated)	M4 antag 51.9, CHRM5 antagonist 28.2
COc1ccc(NC(=O)c2cc(C3CCCCN3C(=O)CCCc3ccccc3)on2)c(C)c1 (configuration not stated)	none
Cc1ccc(C)c(N2CCN(CCCNC(=O)Cn3cc4c(n3)CCCCC4)CC2)c1	M4 antag 100.2
Cn1c(SCC(=O)NC2CCCC2)nnc1-c1ccncc1	none
CCCc1nc2sc3c(c2c(=O)[nH]1)CCCC3	M5 PAM 18
CN(c1ccccc1)c1ccc(/C=C/[N+](=O)[O-])cc1	M4 antag 36.4, CHRM5 antagonist 70.6, CHRM5 agonist 44.1
c1ccc(-c2cn(-c3ccccc3)c3[n+]2CCS3)cc1	none
Cc1cc(C)c2nc(N(CCCN(C)C)C(=O)c3ccc4c(c3)OCCO4)sc2c1	M4 PAM 28.6
Cc1ccccc1C(=O)NC1CCN(Cc2nnnn2C2CCCC2)CC1	M5 PAM 31.6
Cc1nc2ccc(NS(=O)(=O)c3ccc(F)c(F)c3)cc2s1	none
CCCCN1C(=O)C(=O)NC[C@@H]1Cc1ccc(O)cc1	none
Cc1ccc([C@H]2N[C@]3(CCCN(Cc4ccc(Cl)cc4)C3=O)[C@H]3C(=O)N(C)C(=O)[C@@H]23)cc1	none
CCOc1cc2[nH]c(=S)n(CCCCC(=O)NCc3ccco3)c(=O)c2cc1OCC	M4 PAM 32
COc1cccc(-c2cnc(C(O)c3cc(C)c(OC)c(C)c3)[nH]2)c1 (configuration not stated)	none
O=S(=O)(c1ccc(Cl)cc1)N1CCCC1c1nc2ccccc2s1 (configuration not stated)	none
OCCN1CCN(c2ncnc3c2ncn3[C@H]2CN(Cc3ccc(F)cc3)C[C@@H](CO)O2)CC1	none
CSc1ccc(/C=N/NC(=O)CN2CCN(Cc3ccccc3)CC2)cc1	none
Cc1sc2ncn3c(C)nnc3c2c1C	M4 PAM 18.9
O=C(NCc1ccccc1)C(c1ccco1)N(C(=O)c1ccccn1)c1ccccc1 (configuration not stated)	CHRM5 antagonist 49.1
CN1CCN([C@@H]2CS(=O)(=O)N[C@H]2COCc2ccccc2)CC1	none
O=C1Nc2ccccc2C(=O)N(C2CCCC2)C1C(=O)NC1CC1 (configuration not stated)	none
NS(=O)(=O)c1ccc(Nc2nc(-c3cccc([N+](=O)[O-])c3)cs2)cc1	none
Cc1cc(=O)n2nc(N3CCCC(C(=O)N4CCc5ccccc54)C3)sc2n1 (configuration not stated)	M4 antag 31.8
Cc1cccc(C(=O)NC(=S)NNC(=O)c2cccs2)c1	none
COc1ccc(NC(=O)C(C)N2C(=O)c3ccccc3C2=O)c(OC)c1 (configuration not stated)	M5 PAM 18.1
COC(=O)c1ccc(/C=C/C(=O)OCC(=O)Nc2sccc2C(N)=O)cc1	M4 antag 45.3, CHRM5 antagonist 27.0
COc1ccc(CN2C(=O)C(CC(=O)NCCc3ccccn3)CC(C(=O)N3CCCCCC3)=C2C)cc1 (configuration not stated)	none
O=C(Nc1ccccc1C(=O)Nc1nnc(C(F)(F)F)s1)c1ccccc1	CHRM5 antagonist 36
Oc1ccc2sc(-c3ccccc3O)c(-c3ccc(OCCN4CCCCC4)cc3)c2c1	M4 ag 61, M4 antag 43
CSc1nc(COC(=O)NC(C)C)c(COC(=O)NC(C)C)n1Cc1ccccc1	none
CCc1noc(N)c1C(=O)Nc1ccc(Cl)cc1	none
O=C(CCCCN1CCCCC1)c1ccccc1	none
CO/N=C/C(C#N)=C/c1ccc(OC)c(OC)c1	M4 PAM 20
CCCCCCn1cc(CN2CC(N3CCN(C4CCN(C)CC4)CC3)CS2(=O)=O)nn1 (configuration not stated)	none
COc1ccc(CSCCc2n[nH]c(=S)n2-c2ccccc2)cc1	M4 antag 48
CC(C)c1ccc(NC(=O)c2cc(-c3cc(F)ccc3OCC3CCCO3)n[nH]2)cc1 (configuration not stated)	none
NC(Cc1ccc(Cl)cc1)c1csc(NC(=O)Nc2ccccc2)n1 (configuration not stated)	M4 antag 26.8
CC(=O)C1(O)CCC2C3CC(C)C4=CC(=O)CCC4(C)C3CCC21C (configuration not stated)	M4 antag 44.0
O=C(CCC1CCN(Cc2ccccc2O)CC1)NC1CC1	M5 PAM 21.1
CC(C)n1c(/N=C/c2ccccc2O)nc2ccccc21	M5 PAM 20.7
O=C(CCN1C(=O)S/C(=C\c2ccc(F)cc2)C1=O)Nc1ccc(C(=O)O)c(O)c1	M4 PAM 17
COc1ccc(C)cc1N(CC(=O)Nc1cccnc1)S(=O)(=O)c1ccccc1	CHRM5 antagonist 29.3
Cc1ccc(Oc2ccc(OCC(=O)Nc3ccncc3)cc2)cc1	CHRM5 antagonist 34.2
C[C@H](CO)N1C[C@H](C)[C@H](CN(C)Cc2ccncc2)Oc2cc(-c3ccccc3F)ccc2S1(=O)=O	none
CC(Oc1cccc2ccccc12)C(=O)N/N=C/c1cccnc1 (configuration not stated)	M4 PAM 22.0
Nc1ccc2c(c1)[nH]c(=O)c1cc(N)ccc12	none
OCCC1CN(Cc2c(F)cccc2Cl)CCN1C1CCCCC1 (configuration not stated)	none
C[C@H](CO)N1C[C@H](C)[C@@H](CN(C)Cc2ccc(Oc3ccccc3)cc2)Oc2c(NC(=O)C3CC3)cccc2C1=O	M4 antag 38.2
Cc1onc(-c2c(F)cccc2Cl)c1C(=O)Nc1nccs1	none
COc1ccc(OCC(=O)N/N=C/c2ccc(N(C)C)cc2)cc1	M4 PAM 21.6
Cc1sc2ncn(CC(=O)N3CCOCC3)c(=O)c2c1-c1ccccc1	M5 PAM 25.1
C(=C\c1ccccc1)/CN1CCN(C(c2cccs2)c2nnnn2C2CCCC2)CC1 (configuration not stated)	CHRM5 antagonist 30.7
O=C(O)c1ccc(Br)cn1	M4 PAM 20.5
